From PubChem
Shown are actives, neighbours in structure and some others; about 2.7% of the full set was active somewhere.
V1aR counter: activates human V1a receptor in oxytocin agonist counter-screen; P37288; activation, % at 3 µM; actives 0.25% (n = 320,000); CHO-V1R cells, Fluo-8 calcium fluorescence, agonist mode; 0% DMSO, 100% 3 nM vasopressin; AID 2797;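 active = activation above the mean activation of all tested compounds plus 3 SD, per screening run, cut at about 20% in these data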;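 note: signal is peak over basal fluorescence ratio across a 100 second FLIPR read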
CHO parental Ca: counter-screen for OX1R antagonists: effect in parental CHO cells; parental CHO-K1, ATP-induced calcium, Fluo-8 fluorescence; inhibition, % at 5.6 µM; actives 0.63% (n = 330,000);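 active = inhibition above that plate's mean sample inhibition plus 3 SD, cut at about 26% in these data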;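 note: 0% = ATP-challenged DMSO wells and 100% = DMSO wells without ATP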
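Test system: untransfected parental CHO cell line; also added: ATP stimulus; dosing: 5.6 µM, single dose; signal: calcium-sensitive Fluo-8 fluorescence; measure: percent inhibition of ATP-evoked calcium rise, normalized to controls; benchmarks: low control ATP plus DMSO, high control DMSO only; replication: one well per compound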
OX1R antag-1: blocks the human orexin 1 receptor; O43613; CHO/OX1R cells, Fluo-8 calcium fluorescence, orexin A; inhibition, % at 5 µM; actives 0.43% (n = 330,000);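 active = inhibition above its plate's threshold, mean inhibition of all tested compounds on the plate plus 3 SD, cut at about 37% in these data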;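 note: 0% = orexin A challenge wells and 100% = SB-334867-A antagonist wells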
Target sequence (O43613 whole entry, looked up): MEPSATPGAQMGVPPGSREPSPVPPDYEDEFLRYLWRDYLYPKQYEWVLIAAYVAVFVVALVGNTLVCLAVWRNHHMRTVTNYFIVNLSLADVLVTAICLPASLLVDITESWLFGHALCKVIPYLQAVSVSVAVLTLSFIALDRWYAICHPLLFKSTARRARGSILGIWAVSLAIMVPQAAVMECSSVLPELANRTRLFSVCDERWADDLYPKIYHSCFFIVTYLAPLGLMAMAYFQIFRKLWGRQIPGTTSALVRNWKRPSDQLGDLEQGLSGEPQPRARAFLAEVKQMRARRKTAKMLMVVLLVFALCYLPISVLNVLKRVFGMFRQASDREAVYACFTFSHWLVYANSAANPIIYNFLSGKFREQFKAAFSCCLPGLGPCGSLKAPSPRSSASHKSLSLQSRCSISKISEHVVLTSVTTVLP
OXTR potentiate: potentiates the human oxytocin receptor response | P30559 | CHO-OTR cells, Fluo-8 calcium fluorescence, potentiator mode; 0% = oxytocin EC15, 100% = EC100 | activation, % at 3 µM | actives 0.061% (n = 320,000);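 active = activation above that plate's cutoff, the mean activation of tested compounds plus 3 SD, cut at about 6.6% in these data, passing the limit was not always enough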;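 note: 100% uses oxytocin at 75 nM as the full agonist control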
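Assay system: CHO-OTR cells, human receptor / Also added: oxytocin at about EC15, sub-maximal agonist stimulus / Dosing: single dose, 3.0 µM nominal final compound concentration / Incubation: 6 min pre-incubation, 100 s read / Technique: Fluo-8 calcium dye fluorescence / Read-out: % activation vs EC15 and EC100 oxytocin / Benchmarks: EC15 oxytocin low, 75 nM oxytocin high / Replicates: singlicate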
OXTR agonist: human OXTR agonism; P30559; AID 2435; actives 0.32% (n = 320,000); CHO-OTR cells, Fluo-8 calcium fluorescence; normalized: DMSO 0%, oxytocin 100%; activation, % at 3 µM;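 active = activation above the mean of all tested compounds plus 3 SD, cutoff set per screening run, cut at about 20% in these data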;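 note: peak over basal fluorescence ratio from a 100 s FLIPR kinetic read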
OX1R antag-2: blocks the human orexin 1 receptor | actives 1.8% (n = 330,000) | inhibition, % at 6.6 µM | AID 485270 | O43613 | OX1R-expressing cells, FRET antagonist read-out; in the data active = inhibition mostly above about 38%, no sharp cut-off; inactive = mostly below about 40%;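 note: 0% = agonist challenge alone and 100% = reference antagonist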
An asterisk follows results filed as active; . = no result given.

SMILES	V1aR counter	CHO parental Ca	OX1R antag-1	OXTR potentiate	OXTR agonist	OX1R antag-2
CCC1(c2ccc(F)cc2)NC(=O)N(CC(=O)N2CCc3ccccc32)C1=O (configuration not stated)	27*	-8	2	-15	29*	-3
Cn1c2ccccc2c(=O)c2cc(NCCCN3CCOCC3)ccc21	0	-28	-21	-7	0	59*
O=C(CSCc1cccc(Br)c1)N/N=C/c1ccc2c(c1)OCO2	3	16	12	-19	4	63*
COCCn1c(SCC(=O)N2CCCCC2)nc2c(c1=O)SC(C)C2 (configuration not stated)	1	100*	-21	1	-1	15
CCOC(=O)c1c(NC(=S)Nc2ccccc2)sc(C)c1C	-1	2	-37	-3	-1	38*
COc1cc(/C=C/C(=O)OCC(=O)NCc2cccs2)ccc1OCC#N	1	-9	-8	-5	0	9
CCOC(=O)C1CCCN(C(=O)c2ccc3nc(-c4cccc(OC)c4)oc3c2)C1 (configuration not stated)	2	-23	-32	-7	0	39
C=C[C@@H]1c2cc(C)ccc2N(S(=O)(=O)c2ccc(C)cc2)[C@H](c2ccccc2)C1(C#N)S(=O)(=O)c1ccccc1 (some centres not stated)	3	-18	-2	1	2	1
CCN(CC)c1ccc(/C=C(/C#N)c2nc3ccccc3[nH]2)c(OC(C)C)c1	44*	66*	116*	-13	51*	39*
CCC(=O)NC(c1ccco1)c1cc(Cl)c2ccccc2c1O (configuration not stated)	0	-16	23	-4	-1	50*
O=C(N/N=C/c1ccccn1)c1cccc([N+](=O)[O-])c1	0	-14	-9	1	0	40
CCOc1ccc(/C=N/NC(=O)c2nnn(-c3nonc3N)c2-c2cccs2)cc1	22*	-18	-41	-11	35*	3
Cc1n[nH]c(C)c1S(=O)(=O)N(C)Cc1ccco1	0	0	9	-4	2	7
N/C(=N\O)c1ccc([N+](=O)[O-])s1	1	-2	-8	-3	1	47*
O=c1ccc2ccc(OCCOc3cccc(Cl)c3)cc2o1	1	-11	-27	-4	-1	17
COc1ccc2cc(C[C@@H]3CC[C@@H](CNC(N)=O)O3)ccc2c1	.	-5	-3	.	.	18
O=C(C1CCOCC1)N1CCCC(N2CCN(c3cccc(C(F)(F)F)c3)CC2)C1 (configuration not stated)	0	0	-15	-1	0	11
Cc1ccc(NC(=O)CN(C)C(=O)c2ccccc2Sc2ccccc2C#N)cc1	0	-25	-19	-5	-1	55*
COC(=O)c1sc(S(=O)(=O)NC(Cc2ccccc2)C(=O)O)c(C(=O)OC)c1C (configuration not stated)	0	-5	13	-3	-1	32*
CCn1c(NCc2ccc(N(C)C)cc2)nc2ccccc21	1	-11	-18	-3	1	25
N/C(=N\OC(=O)c1cccc2ccccc12)c1cccnc1	0	-25	-26	-5	-1	53*
c1ccc2c(CCNc3ncnc4nc[nH]c34)cccc2c1	9	34*	28	-8	12	22
COC(=O)c1c(C)[nH]c(C)c1C(=O)c1ccccc1Cc1ccccc1	1	-12	-10	-8	1	47*
CCOc1ccccc1NC(=O)C(Sc1nnc2ccccn12)c1ccccc1 (configuration not stated)	0	-15	-6	-4	-1	41*
COc1ccc(NC(=O)c2ccc(Br)o2)cc1	-1	0	-4	-8	-1	17
